# Source: PubChem
# GAA850 FXN act = increases GAA850 frataxin promoter reporter activity | HEK293 lucGAA850 FXN promoter luciferase reporter, 24 h; percent of 10 µM SAHA response | activation, % at 6 µM | hit rate 0.56% among 360,000 | AID 540364;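 active = activation above the average of all compounds screened plus 3 SD, cutoff fixed separately per campaign, cut at about 7.5% in these data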;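 also: 0% = DMSO wells and 100% = 10 µM SAHA wells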
# NR2E3 ag-1 = activates human NR2E3 receptor. Q9Y5X4. CHO-S Gal4-NCOR/VP16-NR2E3 two-hybrid, luciferase. inhibition of corepressor binding, % at 3.98 µM. hit rate 0.35% among 360,000. AID 602229;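 active = inhibition above the mean of all tested compounds plus 3 SD, cut at about 70% in these data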;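 also: 0% = DMSO with NR2E3 transfected cells and 100% = cells lacking NR2E3 construct; higher means lower luciferase signal from less NR2E3 corepressor binding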
# Target sequence (Q9Y5X4 whole entry, looked up, the tested form may be a part): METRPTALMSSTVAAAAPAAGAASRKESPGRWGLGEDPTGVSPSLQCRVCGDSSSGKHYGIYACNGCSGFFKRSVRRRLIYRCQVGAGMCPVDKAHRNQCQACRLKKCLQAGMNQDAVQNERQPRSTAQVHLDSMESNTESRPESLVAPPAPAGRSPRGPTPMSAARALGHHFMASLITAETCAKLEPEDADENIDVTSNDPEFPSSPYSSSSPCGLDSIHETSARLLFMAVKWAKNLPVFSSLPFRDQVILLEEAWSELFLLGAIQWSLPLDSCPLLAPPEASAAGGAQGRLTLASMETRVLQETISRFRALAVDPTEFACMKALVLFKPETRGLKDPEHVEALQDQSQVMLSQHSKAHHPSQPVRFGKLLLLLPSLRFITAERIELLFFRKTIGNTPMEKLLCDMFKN
# T cell HTS = T cell immune modulation candidate; 2C CD8+ T cell-vesicle binding, flow cytometry; stronger effect = lower value; response (vesicle binding), % at 7 µM; hit rate 0.068% among 330,000; AID 2052;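 active = response, share of CD8 T cells binding vesicles, and their 90th percentile fluorescence all below set limits, cut at about 80% in these data, passing the limit was not always enough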;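 also: values below 100% mean blocked vesicle binding to the CD8+ T cells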
#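 Test system: purified 2C TCR transgenic mouse naive CD8+ T cells. Probe or stimulus: QL9-peptide-loaded Drosophila micro-vesicles bearing Ld, ICAM-1 and B7-1. Incubation: binding step 1.5 h, 37 °C, antibody labelling 20 min, ice. Measured by: flow cytometry of vesicle-bound cells.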
# NR2E3 ag-2 = agonists of human nuclear receptor NR2E3; GST-NR2E3/biotin-RetCOR TR-FRET, 1536-well; inhibition of corepressor binding, % at 4.78 µM; hit rate 0.12% among 320,000;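 active = percent inhibition above the cutoff of mean plus 3 SD of all tested compounds, set per screening campaign, cut at about 20% in these data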;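 also: 0% = DMSO wells and 100% = biotin wells as full block of FRET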
#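 Format: 1536-well format; test system: GST-NR2E3 and biotin-RetCOR proteins; read-out basis: percent inhibition of TR-FRET ratio; timing: 5 h incubation at 4 °C; detection: time-resolved FRET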
# Myeloid diff 2 = promotes myeloid progenitor differentiation | hit rate 1% among 360,000 | ER-HoxA9 myeloid progenitors, lysozyme-GFP differentiation, flow cytometry | AID 624256 | calls only at 10 µM;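 active = normalized GFP-positive differentiation at or above the plate's own cutoff, the solvent-only control mean plus 3 SD; inconclusive = no clear call, values can overlap the other calls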;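 also: cells exposed to compound for four days before flow analysis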
# GAA30 FXN cntr = GAA30 FXN promoter activation counter-screen; AID 588350; HEK293 lucGAA30 FXN promoter luciferase, 24 h; DMSO = 0%, 5 µM ipriflavone = 100%; activation, % at 6 µM; hit rate 66% among 1,900; shares compounds with GAA850 FXN act;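 active = mean activation above the mean of solvent-only control wells plus 3 SD, cut at about 22% in these data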;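 also: counterscreen of GAA850 promoter hits where activity marks nonselective or luminescence artifacts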
# GAA850 confirm = confirmation of GAA850 frataxin (FXN) promoter activators | shares compounds with GAA850 FXN act | HEK293 lucGAA850 FXN promoter luciferase reporter, 24 h; 100% = activation by SAHA | activation, % at 6 µM | hit rate 86% among 1,900 | AID 588351;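 active = mean activation above a set limit taken from the primary screen, cut at about 8% in these data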;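 also: 0% = DMSO wells and 100% = 10 µM SAHA wells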
# Numbers without * were called inactive; i = inactive; ? = inconclusive; . = not tested or not shown. The list is not random: actives were taken first. Their share in the collection is about 2%.
SMILES,GAA850 FXN act,NR2E3 ag-1,T cell HTS,NR2E3 ag-2,Myeloid diff 2,GAA30 FXN cntr,GAA850 confirm
CCCc1nc2ccc(NC(=O)c3cccs3)cc2c(=O)n1Cc1ccc(Cl)cc1,1.5,-12.5,257.3,-1.3,i,.,.
c1ccc(COc2ccc(OCCCCN3CCCC3)cc2)cc1,7.6*,-84.6,197.3,-2.2,i,83.3*,32.7*
COc1ccccc1CNc1ncnc2cc(Cl)ccc12,-0.6,9.2,.,.,i,.,.
O=S1(=O)CC(N2CCC(Cc3ccccc3)CC2)CN1CCc1ccccc1 (stereo not given),.,20.1,.,.,i,.,.
COc1cc(C(C(=O)NC2CCCC2)N(CCO)C(=O)Cn2nnc(-c3ccc(C)o3)n2)ccc1O (stereo not given),1.8,-31.9,476.3,0.0,i,.,.
COc1ccc(C2C(C#N)=C(C)NC3=C2C(=O)CC(C)(C)C3)cc1 (stereo not given),0.2,7.2,254.6,-4.6,i,.,.
CC(=O)Nc1ccc(CNc2nc3cc(-c4ccsc4)sc3c(=O)n2C)cc1,-0.8,-43.8,.,.,?,.,.
Cc1ccccc1NC(=O)N1CCCC(c2nc(-c3ccc(C(C)C)cc3)no2)C1 (stereo not given),9.2*,-81.4,795.3,-0.3,i,61.5*,28.0*
COc1ccc(-c2cn3ccccc3n2)cc1OC,7.9*,-68.1,493.9,4.9,i,145.5*,44.4*
O=C1C2C3C=CC(C4CC34)C2C(=O)N1/N=C/c1ccc([N+](=O)[O-])o1 (stereo not given),9.6*,7.6,217.0,6.2,?,-2.2,11.5*
COc1cc(SC)ccc1C(=O)Nc1ncc(Cl)cc1Cl,9.8*,-117.9,270.4,2.8,i,119.2*,41.0*
CC[C@@]12C(=O)N(c3ccc(C)cc3)C(=O)N1[C@H](c1cccc(C)c1)[C@@H]1C(=O)N(Cc3ccccc3)C(=O)[C@@H]12,8.4*,0.1,i,-2.9,i,23.1*,12.4*
CCOC(=O)C1CCN(S(=O)(=O)c2cccc(-c3csc(C)n3)c2)CC1,8.4*,4.2,225.0,2.1,i,5.8,3.0
C[C@H]1CN([C@@H](C)CO)C(=O)CCCn2nncc2CO[C@H]1CN(C)S(=O)(=O)c1ccc(Oc2ccccc2)nc1,-0.8,-1.0,.,.,i,.,.
CCc1nc2ccc(C(=O)N(CC)CCN(C)C)cn2c1N(C)Cc1nccs1,-1.0,18.1,.,.,i,.,.
OCCCNCc1ccc(N(c2ccccc2)c2ccccc2)cc1,-0.3,4.2,322.0,0.9,i,.,.
O=C(NC12CC3CC(CC(C3)C1)C2)N(Cc1ccccc1)Cc1ccncc1,10.3*,-31.9,430.2,0.9,i,13.0,13.2*
CC(C)c1ccc(NC(=O)NN2CCOCC2)cc1,8.0*,-83.8,i,2.0,i,85.1*,33.4*
CN1CCSc2ccc(C(=O)Nc3ccc(Cl)cc3)cc21,7.8*,-89.7,144.0,-31.4,i,120.0*,45.4*
CSc1ccc(CN2CCC(C(=O)NCc3ccc(C)cc3)CC2)cc1,0.8,-10.6,148.9,1.9,i,.,.
COc1cc(OC)cc(-c2cc3cc(F)ccc3cn2)c1,8.0*,-120.2,217.9,.,i,95.3*,36.3*
CCOC(=O)c1c(C)nc(-c2ccccc2)nc1N,8.0*,-92.6,354.4,4.0,i,130.8*,38.9*
CCOC(=O)/C(C#N)=C\c1ccc(CC)s1,1.0,-26.1,239.0,5.6,i,.,.
COC(=O)c1c(N2C(=O)CC(Sc3ncccc3C(=O)O)C2=O)sc(C)c1C (stereo not given),-0.3,8.0,344.3,3.8,i,.,.
COCc1ccc(CN2CCC(n3nccc3NC(=O)CCOc3ccccc3)CC2)o1,0.4,6.5,206.7,3.0,i,.,.
CC1(C(=O)NS(=O)(=O)c2ccc(Cl)cc2)CCN1C(=O)C/C=C/c1ccccc1 (stereo not given),1.2,-17.2,.,.,i,.,.
CCCCN1C(=O)/C(=C/C=C2/CC(C)(C)CN2C)SC1=S,8.6*,-98.8,583.7,-1.2,i,95.3*,32.7*
O=C1C(=Cc2ccccn2)CCc2ccccc21,7.8*,-20.3,.,.,?,102.8*,30.5*
CNc1cncc(-c2ccoc2)n1,0.5,-29.2,.,.,i,.,.
